Most compounds without a hit are left out; they make up all but 2.8% or so of the library.
pPAFAH inh – inhibitors of human plasma PAF acetylhydrolase (pPAFAH); Q13093; recombinant pPAFAH, FP-rhodamine probe fluorescence polarization; inhibition, % at 3.39 µM; actives 1.5% (n = 330,000); AID 463082;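 active = inhibition above the mean inhibition across the screen plus 3 SD, cut at about 25% in these data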;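 also: inhibitors block binding of the rhodamine activity-based probe so polarization drops; 0% = enzyme with DMSO and 100% = wells lacking pPAFAH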
mABHD4 FP – inhibitors of mouse ABHD4. inhibition, % at 8.92 µM. AID 720543. actives 0.54% (n = 370,000). purified mABHD4, FP-Rh probe fluorescence polarization. Q8VD66;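 active = inhibition exceeding the mean over every tested compound plus 3 SD, cut at about 30% in these data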;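 also: 0% = plate median of compound wells and 100% = S159A mutant with DMSO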
Target sequence (Q8VD66 whole entry, looked up): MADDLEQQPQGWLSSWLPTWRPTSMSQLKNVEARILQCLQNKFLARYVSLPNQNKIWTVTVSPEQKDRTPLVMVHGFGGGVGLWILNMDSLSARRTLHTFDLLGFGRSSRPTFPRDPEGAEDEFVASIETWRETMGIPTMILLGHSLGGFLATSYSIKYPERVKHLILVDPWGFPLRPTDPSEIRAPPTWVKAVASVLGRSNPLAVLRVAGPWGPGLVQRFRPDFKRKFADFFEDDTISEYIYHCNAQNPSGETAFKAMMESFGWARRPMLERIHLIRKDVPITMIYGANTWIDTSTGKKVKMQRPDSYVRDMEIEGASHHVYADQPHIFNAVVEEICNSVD
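system = mouse ABHD4 enzyme, wild type | medium = HEPES pH 7.0, NaCl, Pluronic buffer | also added = FP-Rh probe | incubation = Enzyme–compound pre-incubation 45 min, then probe 60 min, both 25 °C | technique = fluorescence polarization, excitation 525 nm, emission 598 nm, BODIPY TMR filters | controls = S159A mutant high control, sample median low control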
HTRA1 inh – blocks human HTRA1 serine peptidase. Q92743. recombinant HTRA1, FP-rhodamine activity-based probe, fluorescence polarization. inhibition, % at 5.96 µM. actives 0.5% (n = 340,000); in the data active = inhibition above about 36%;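 also: 0% = enzyme with DMSO and 100% = wells lacking enzyme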
PAFAH1B3 inh – inhibitors of human PAFAH1B3 | Q15102 | recombinant PAFAH1B3, FP-rhodamine probe, fluorescence polarization | inhibition, % at 3.39 µM | actives 0.28% (n = 340,000);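 active = inhibition above the screen-wide average of all tested compounds plus 3 SD, cut at about 25% in these data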;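 also: 0% = enzyme with DMSO only and 100% = wells lacking PAFAH1B3 protein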
Target sequence (Q15102 whole entry, looked up): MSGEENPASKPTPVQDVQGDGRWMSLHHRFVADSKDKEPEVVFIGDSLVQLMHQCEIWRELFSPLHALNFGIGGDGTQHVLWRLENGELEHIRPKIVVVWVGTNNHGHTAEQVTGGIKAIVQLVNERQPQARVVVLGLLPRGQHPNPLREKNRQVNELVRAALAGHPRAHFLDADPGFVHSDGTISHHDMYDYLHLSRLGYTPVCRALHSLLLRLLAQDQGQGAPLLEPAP
PAFAH2 FP inh – PAFAH2 (human) inhibition. Q99487. recombinant PAFAH2, FP-rhodamine activity probe, fluorescence polarization. inhibition, % at 3.39 µM. actives 0.99% (n = 340,000). AID 492956;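 active = inhibition above the mean over all tested compounds plus 3 SD, cut at about 30% in these data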;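 also: inhibitors block probe labeling of enzyme so polarization drops; 0% = enzyme with DMSO and 100% = wells lacking PAFAH2 protein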
PAFAH1B2 inh – PAFAH1B2 (human) inhibition; recombinant PAFAH1B2, FP-rhodamine activity probe, fluorescence polarization; inhibition, % at 3.39 µM; P68402; actives 1.2% (n = 340,000);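 active = inhibition above the mean of all tested compounds plus 3 SD, cut at about 24% in these data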;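 also: 0% = enzyme with DMSO and 100% = wells lacking PAFAH1B2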
* hit, by the source's call.

O=C1/C(=C/c2ccccc2)SC(=S)N1C1CCS(=O)(=O)C1 (configuration not stated) was read as pPAFAH inh -2, mABHD4 FP -2, HTRA1 inh 5, PAFAH1B3 inh 6, PAFAH2 FP inh 0 and PAFAH1B2 inh -10.
For O=C(O)CCn1cc(/C=C\C(=O)c2ccc(Cl)cc2)c(-c2cccc(Br)c2)n1 the results were pPAFAH inh 2, mABHD4 FP -18, HTRA1 inh -30, PAFAH1B3 inh 6, PAFAH2 FP inh 6 and PAFAH1B2 inh 46*.
For O=C(NCc1cccc(OC(F)(F)F)c1)c1cccc2c1C(=O)c1ccc(-c3ccc(F)cc3OCc3ccccc3)cc1S2(=O)=O the results were pPAFAH inh 15, mABHD4 FP 0, HTRA1 inh -19, PAFAH1B3 inh -8, PAFAH2 FP inh -10 and PAFAH1B2 inh -9.
CCOc1ccc(-n2c(COc3ccc(C)cc3)nnc2SCC(=O)c2ccc3ccccc3c2)cc1 was read as mABHD4 FP -10.
For COc1ccc(NS(=O)(=O)c2ccc(C(=O)N(C)Cc3ccc(C)o3)cc2)cc1 the results were pPAFAH inh 32*, mABHD4 FP -3, HTRA1 inh -3, PAFAH1B3 inh 9, PAFAH2 FP inh 0 and PAFAH1B2 inh 4.
`Cc1c(NC(=O)C2CCCN(S(=O)(=O)c3ccc(F)cc3)C2)c(=O)n(-c2ccccc2)n1C` (configuration not stated) gave mABHD4 FP 4.
COC(=O)C[C@@H]1CC[C@H]2[C@@H](COc3ccc(NC(=O)c4cc(C)on4)cc3C(=O)N2C)O1 was read as mABHD4 FP 3.
Cc1ccc(NC(=O)COC(=O)Cc2csc(-c3cccc(F)c3)n2)cc1C was read as pPAFAH inh 27*, mABHD4 FP 2, HTRA1 inh -10, PAFAH1B3 inh 8, PAFAH2 FP inh 2 and PAFAH1B2 inh 20.
`Cc1ccc(SC2=C(N(C)C)C(=O)c3ccccc3C2=O)cc1` gave mABHD4 FP 28, HTRA1 inh 23, PAFAH1B3 inh 34*, PAFAH2 FP inh 19 and PAFAH1B2 inh 25*.
For CCc1c(C)nc2ncnn2c1N1CCCC(C(=O)NCc2cccs2)C1 (configuration not stated) the results were pPAFAH inh -2, mABHD4 FP -4, HTRA1 inh 6, PAFAH1B3 inh 2, PAFAH2 FP inh 4 and PAFAH1B2 inh -2.
CCC1COCCS(=O)(=O)N1Cc1ccccc1F (configuration not stated) was read as pPAFAH inh -3, mABHD4 FP 1, HTRA1 inh -4, PAFAH1B3 inh 2, PAFAH2 FP inh -6 and PAFAH1B2 inh -1.
`O=C1/C(=C\c2ccco2)SC(=S)N1c1ccc(O)cc1` gave pPAFAH inh 34*, mABHD4 FP 13, HTRA1 inh -1, PAFAH1B3 inh 2, PAFAH2 FP inh -6 and PAFAH1B2 inh -1.
Screening Cc1nc(C)c(C(=O)Nc2nc3c(C)cccc3s2)o1 returned pPAFAH inh 30*, mABHD4 FP 5, HTRA1 inh 7, PAFAH1B3 inh 10, PAFAH2 FP inh 17 and PAFAH1B2 inh 3.
For COC(=O)[C@]12C[C@H](CC(=O)NCC34CC5CC(CC(C5)C3)C4)C(=O)N(Cc3ccc4c(c3)OCO4)C1=C[C@H](C(C)C)O[C@@H]2C1CC1 the results were mABHD4 FP 1.
Screening O=C(NCc1cccnc1)/C(=C\c1ccc(-c2cccc(Cl)c2)o1)S(=O)(=O)c1ccccc1 returned pPAFAH inh 26*, mABHD4 FP 0, HTRA1 inh -60, PAFAH1B3 inh -8, PAFAH2 FP inh 4 and PAFAH1B2 inh -5.
`CN1C2=N[C@@H](c3cccc(C(F)(F)F)c3)CC(=O)N2/C(=C\c2ccccc2)[C@H]1c1ccccc1` gave mABHD4 FP 17.
Screening COc1ccc(N2CCN(CCCNC(=O)COc3ccc(C)cc3)CC2)cc1 returned mABHD4 FP 0.
Cc1cc2[nH]c(=O)c(=O)[nH]c2cc1S(=O)(=O)N1CCC(C)CC1 was read as pPAFAH inh 5, mABHD4 FP 6, HTRA1 inh 7, PAFAH1B3 inh 7, PAFAH2 FP inh 3 and PAFAH1B2 inh 25*.
For Cc1c(NC(=O)CSc2ccc(Cl)cc2)cccc1-c1nc2ncccc2o1 the results were pPAFAH inh 18, mABHD4 FP -4, HTRA1 inh -21, PAFAH1B3 inh 2, PAFAH2 FP inh 0 and PAFAH1B2 inh 25*.
`C=CC[C@H](CC(=O)NCCO)C(=O)N[C@H](COC(=O)[C@@H](CC=C)Cc1ccc(F)cc1)c1ccccc1` gave pPAFAH inh 5, mABHD4 FP -13, HTRA1 inh -9, PAFAH1B3 inh 6, PAFAH2 FP inh -1 and PAFAH1B2 inh 25*.
Screening Fc1cccc2sc(Nc3nnc(-c4ccccc4)o3)nc12 returned pPAFAH inh 25*, mABHD4 FP -1, HTRA1 inh 5, PAFAH1B3 inh 1, PAFAH2 FP inh 33* and PAFAH1B2 inh 12.
Screening C[C@H]1[C@@H](N(C)C)CC[C@@]23CCCN2C(=O)CCC[C@@H]13 returned mABHD4 FP 10.
`COc1cc(C(C)=O)ccc1OCC(O)CN(CCO)Cc1ccccc1` (configuration not stated) gave pPAFAH inh 32*, mABHD4 FP 1, HTRA1 inh 12, PAFAH1B3 inh -3, PAFAH2 FP inh 7 and PAFAH1B2 inh -3.
`Cc1ccc(C(=O)NCc2ccco2)cc1S(=O)(=O)Nc1cccc(C)c1C` gave pPAFAH inh 33*, mABHD4 FP 6, HTRA1 inh -12, PAFAH1B3 inh 5, PAFAH2 FP inh 3 and PAFAH1B2 inh 5.
`Cc1nn(-c2ccccc2)c2sc(C(=O)NC3CCCCCC3)cc12` gave mABHD4 FP -3.
Screening CN(C(=O)COC(=O)c1ccc(Cl)c(S(=O)(=O)NCc2ccccc2)c1)C1CCS(=O)(=O)C1 (configuration not stated) returned mABHD4 FP -2, HTRA1 inh 3, PAFAH1B3 inh 1, PAFAH2 FP inh 5 and PAFAH1B2 inh 34*.
CCCCNC(=O)C1(C(=O)C2CC2)CC(c2ccccc2C(F)(F)F)=NO1 (configuration not stated) was read as mABHD4 FP 5.
For [O-][n+]1onc2c1CCc1c-2nc(-c2ccccc2)n1OCc1ccccc1 the results were pPAFAH inh 0, mABHD4 FP 4, HTRA1 inh 5, PAFAH1B3 inh 4, PAFAH2 FP inh 6 and PAFAH1B2 inh 2.
`CCC(C)CNC(=O)c1cn(C(C)c2ccccc2)nn1` (configuration not stated) gave mABHD4 FP -2.
COC(=O)[C@]12C[C@H](CC(=O)NCCCCc3ccccc3)C(=O)N(Cc3ccco3)C1=C[C@H](C(C)C)O[C@@H]2C1CC1 was read as mABHD4 FP 3.
